One series has as its target α3β3γ2 GABAA receptors (Rattus norvegicus, UniProt P18508+P20236). The series can be described thus: Two-electrode voltage clamp, stimulation of GABA EC3 currents in Xenopus oocytes. Conditions: dose-response curves. Format: cell-based. In outline: (§1)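 Xenopus oocytes were injected with rat β3 and γ2 cDNAs plus α1, α2, α3 or α5. Follicle layers were removed 36 h later. Two-electrode voltage clamp was done at −60 mV and room temperature in XR buffer (pH 7.4, 5 mM HEPES). Test compound (0.1% DMSO final) was preapplied for 30 s, then coapplied with EC3 GABA until peak, with washes of up to 15 min. Curves were fitted to a four-parameter logistic.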
On the technique in general: Two-electrode voltage clamp is typically applied to oocytes expressing channels or transporters.

A short description of series [1]: Metabolic stability using pooled human liver microsomes. Type of series: in vitro ADME. The following applies: 1 and 10 μM, up to 60 min. A general note: Liver microsomes are a subcellular fraction often used to study metabolism.
Series [2] relates to anxiety. Conditions: cited from earlier work; for Anti-conflict effect / Effect on non-suppressed responding / response rates: dose range 0.1 to 10 mg/kg.
The test system of the next series is locomotor activity. The series is described as follows: Locomotor activity test. Format: in vivo, mouse.
Series [3] concerns anxiety. The series can be described thus: Light/dark cycle test. Type of series: in vivo, mouse.
The conditions of series [4]: via hepatic enzymes; ref unpublished results; cited from earlier work.
The conditions of series [5]: ref Mithridion, unpublished results; cited from earlier work.
The conditions of series [6]: ref Bristol-Myers Squibb, unpublished results of Phase I trials; cited from earlier work.
For series [7] the following is noted: cited from earlier work.
In the next series the target is α1β3γ2 GABAA receptors (Rattus norvegicus, UniProt P18508+P62813). The series is described as follows: Two-electrode voltage clamp, stimulation of GABA EC3 currents in Xenopus oocytes. Format: cell-based. In outline:
as §1

In another series the target is α2β3γ2 GABAA receptors (Rattus norvegicus, UniProt P18508+P23576). Described as above. Conditions: 100 nM. Type of series: cell-based. In outline:
as §1

A further series has as its target α5β3γ2 GABAA receptors (Rattus norvegicus, UniProt P18508+P19969). The description is as above. Type of series: cell-based. In outline:
as §1

Series [8] relates to neuropathic and inflammatory pain. The following applies: cited from earlier work.
Where [9] appears, read: positive control, 3 mg/kg, i.p.

“Also recorded” adds a separate entry of the source.

Sequence of α5β3γ2 GABAA receptors (P19969 32-464 limits assumed): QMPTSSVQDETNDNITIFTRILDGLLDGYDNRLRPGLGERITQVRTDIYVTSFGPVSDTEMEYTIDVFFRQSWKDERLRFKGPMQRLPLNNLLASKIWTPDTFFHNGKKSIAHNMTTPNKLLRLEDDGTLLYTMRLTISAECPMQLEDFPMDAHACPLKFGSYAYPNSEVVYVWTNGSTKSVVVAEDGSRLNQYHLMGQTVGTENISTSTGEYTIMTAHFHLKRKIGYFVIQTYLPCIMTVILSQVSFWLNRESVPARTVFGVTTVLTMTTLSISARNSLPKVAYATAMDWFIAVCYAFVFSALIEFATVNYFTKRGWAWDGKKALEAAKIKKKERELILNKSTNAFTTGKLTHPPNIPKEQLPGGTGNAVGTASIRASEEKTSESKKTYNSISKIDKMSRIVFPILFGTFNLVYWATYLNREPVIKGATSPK
Sequence of α5β3γ2 GABAA receptors (P63079 26-473 partner): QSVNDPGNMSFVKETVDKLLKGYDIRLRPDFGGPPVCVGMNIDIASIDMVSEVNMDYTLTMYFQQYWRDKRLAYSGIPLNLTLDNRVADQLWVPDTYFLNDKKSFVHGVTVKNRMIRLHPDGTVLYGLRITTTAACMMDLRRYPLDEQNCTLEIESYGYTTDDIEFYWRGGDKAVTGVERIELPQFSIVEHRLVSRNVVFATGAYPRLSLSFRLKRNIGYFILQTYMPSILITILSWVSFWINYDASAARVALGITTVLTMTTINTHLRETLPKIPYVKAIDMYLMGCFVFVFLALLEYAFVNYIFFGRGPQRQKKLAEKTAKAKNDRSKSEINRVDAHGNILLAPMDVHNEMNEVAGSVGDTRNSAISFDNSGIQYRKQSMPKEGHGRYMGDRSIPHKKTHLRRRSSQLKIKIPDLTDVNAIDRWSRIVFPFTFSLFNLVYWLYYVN
Sequence of α5β3γ2 GABAA receptors (P18508 39-466): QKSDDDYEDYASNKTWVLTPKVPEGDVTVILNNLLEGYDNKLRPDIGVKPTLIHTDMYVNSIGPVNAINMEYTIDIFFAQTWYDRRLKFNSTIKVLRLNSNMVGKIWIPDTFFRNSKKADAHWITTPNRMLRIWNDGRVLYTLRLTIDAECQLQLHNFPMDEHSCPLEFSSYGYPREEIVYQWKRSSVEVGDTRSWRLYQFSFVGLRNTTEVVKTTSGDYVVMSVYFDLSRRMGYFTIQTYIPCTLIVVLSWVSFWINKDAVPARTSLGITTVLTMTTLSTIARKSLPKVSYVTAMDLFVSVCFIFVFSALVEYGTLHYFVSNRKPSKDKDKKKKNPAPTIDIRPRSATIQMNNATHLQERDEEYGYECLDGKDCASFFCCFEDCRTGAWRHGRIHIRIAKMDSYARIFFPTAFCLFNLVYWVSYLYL
Sequence of α3β3γ2 GABAA receptors (P20236 29-493): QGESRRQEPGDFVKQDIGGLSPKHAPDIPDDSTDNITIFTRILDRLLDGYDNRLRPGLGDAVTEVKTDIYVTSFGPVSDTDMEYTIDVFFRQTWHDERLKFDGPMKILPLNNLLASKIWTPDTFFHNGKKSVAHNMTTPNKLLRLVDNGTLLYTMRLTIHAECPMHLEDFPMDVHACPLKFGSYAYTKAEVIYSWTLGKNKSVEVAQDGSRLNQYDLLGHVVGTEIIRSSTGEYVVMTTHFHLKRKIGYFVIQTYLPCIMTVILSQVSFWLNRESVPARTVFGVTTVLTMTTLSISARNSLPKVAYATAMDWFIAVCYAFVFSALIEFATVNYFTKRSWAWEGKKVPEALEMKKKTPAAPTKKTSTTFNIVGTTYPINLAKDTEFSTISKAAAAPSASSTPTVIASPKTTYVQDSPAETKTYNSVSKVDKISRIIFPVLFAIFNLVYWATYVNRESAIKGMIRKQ
Sequence of α3β3γ2 GABAA receptors (P63079 26-473 partner): as the sequence (P63079 26-473 partner) above
Sequence of α3β3γ2 GABAA receptors (P18508 39-466): as the sequence (P18508 39-466) above
Sequence of α1β3γ2 GABAA receptors (P62813 28-455): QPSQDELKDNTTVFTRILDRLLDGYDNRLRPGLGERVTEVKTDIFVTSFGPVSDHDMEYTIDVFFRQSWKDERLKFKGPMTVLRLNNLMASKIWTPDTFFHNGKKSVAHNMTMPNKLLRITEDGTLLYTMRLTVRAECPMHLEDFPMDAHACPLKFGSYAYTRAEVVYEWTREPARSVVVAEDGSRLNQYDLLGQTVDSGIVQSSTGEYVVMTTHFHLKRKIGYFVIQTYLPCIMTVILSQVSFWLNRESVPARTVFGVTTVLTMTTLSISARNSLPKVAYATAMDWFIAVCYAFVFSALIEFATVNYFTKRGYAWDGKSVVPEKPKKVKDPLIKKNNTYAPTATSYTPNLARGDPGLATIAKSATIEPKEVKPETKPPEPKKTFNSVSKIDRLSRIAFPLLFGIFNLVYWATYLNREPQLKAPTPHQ
Sequence of α1β3γ2 GABAA receptors (P63079 26-473 partner): as the sequence (P63079 26-473 partner) above
Sequence of α1β3γ2 GABAA receptors (P18508 39-466): as the sequence (P18508 39-466) above
Sequence of α2β3γ2 GABAA receptors (P23576 29-451): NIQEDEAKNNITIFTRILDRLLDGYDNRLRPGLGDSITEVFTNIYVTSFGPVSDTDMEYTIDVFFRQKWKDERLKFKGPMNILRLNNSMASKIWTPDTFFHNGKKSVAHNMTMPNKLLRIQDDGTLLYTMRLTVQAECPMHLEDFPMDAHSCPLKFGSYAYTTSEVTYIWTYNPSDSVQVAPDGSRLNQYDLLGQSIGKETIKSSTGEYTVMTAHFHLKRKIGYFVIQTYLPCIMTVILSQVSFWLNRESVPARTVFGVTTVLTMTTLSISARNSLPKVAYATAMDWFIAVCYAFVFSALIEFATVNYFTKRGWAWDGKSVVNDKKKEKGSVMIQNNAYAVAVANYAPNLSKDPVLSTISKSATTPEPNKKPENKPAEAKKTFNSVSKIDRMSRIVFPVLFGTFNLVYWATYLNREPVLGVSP
Sequence of α2β3γ2 GABAA receptors (P63079 26-473 partner): as the sequence (P63079 26-473 partner) above
Sequence of α2β3γ2 GABAA receptors (P18508 39-466): as the sequence (P18508 39-466) above

On to `C#Cc1ccc2c(c1)C(c1ccccn1)=NCc1c(C(=O)NC)ncn1-2` [compound 7, 8-Ethynyl-N-methyl-6-(pyridine-2-yl)-4H-benzo-[f]-imidazo-[1,5-a]-[1,4]-diazepine-3-carboxamide], for which the “Relative potency, in words” value at α3β3γ2 GABAA receptors is “relatively less potent than 8”. Besides, the “Metabolic stability on human liver microsomes, in words” value (“Metabolic stability” for short) in series [1] is “much more stable on human liver microsomes than 1”.

Regarding `C#Cc1ccc2c(c1)C(c1ccccn1)=NCc1c(-c3nc(C(C)C)no3)ncn1-2` [compound 12, 5-(8-Ethynyl-6-(pyridin-2-yl)-4H-benzo-[f]-imidazo-[1,5-a]-[1,4]-diazepine-3-yl)-3-isopropyl-1,2,4-oxadiazole], at α3β3γ2 GABAA receptors, the “Relative potency, in words” value is “far less potent than 6 and 11”. Moreover, in series [1], the “Metabolic stability” value was “significantly more stable than 1 and 2 respectively”.

For the molecule `C#Cc1ccc2c(c1)C(c1ccccc1F)=NCc1c(C(=O)OCC)ncn1-2` [compound 3], in the series with anxiety [2], the Anti-conflict effect entry was “robust anti-conflict effect” and the “Effect on non-suppressed responding / response rates” value was “some reduction in response rates at the highest dose tested”. Further, the “Metabolic stability” value in [1] is recorded as “underwent biotransformation almost quantitatively; also recorded: not very stable”.

For the molecule `C#Cc1ccc2c(c1)C(c1ccccc1)=NCc1c(C(=O)O)ncn1-2` [compound 4], the “Metabolic stability” value in [1] was “did not exhibit any metabolism”.

Consider `C#Cc1ccc2c(c1)C(c1ccccc1)=NCc1c(-c3nc(C(C)C)no3)ncn1-2` [compound 11], for which, in the series on locomotor activity (10 and 100 mg/kg), the “Locomotor activity vs vehicle” value is “significantly increased locomotor activity” and the “Sedation / ataxia, in words” value is on record as “devoid of sedative properties; also recorded: no effects from either ataxia or sedation; also recorded: no sedative properties”. Moreover, the “Anxiolytic activity (time spent in the lighted area vs vehicle)” value in the series with anxiety [3] (10 and 100 mg/kg) is reported as “significant anxiolytic activity”. In addition, the “Metabolic stability” value in [1] was “significantly more stable than 1 and 2 respectively; also recorded: much more stable on human liver microsomes than 1”.

Turning to `C#Cc1ccc2c(c1)C(c1ccccc1)=NCc1c(C(=O)OCC)ncn1-2` [compound 1], in [4], the “Metabolic transformation in human liver, in words” value was “largely transformed into the inactive metabolite XHe-II-053-acid (4)”. Further, in the series with anxiety [2], the “Side effects, in words” value is “lacked sedative, ataxic, muscle relaxant and amnestic side effects”; the Anti-conflict effect result is “anti-conflict effect”; the “Effect on non-suppressed responding / response rates” value is reported as “without producing diazepam-like alterations”. Moreover, the “Stability in human tissues, in words” value in series [5] was “stable in human blood, plasma, brain and kidney”. In addition, in series [6], the Safety in humans entry is “safe in humans”. Further, the “Preclinical safety and efficacy, in words” value in series [7] was “safe and effective”.

On to `C#Cc1ccc2c(c1)C(c1ccccc1)=NCc1c(C(=O)NC)ncn1-2` [compound 6, 8-Ethynyl-N-methyl-6-phenyl-4H-benzo-[f]-imidazo-[1,5-a]-[1,4]-diazepine-3-carboxamide], for which the “Efficacy, in words” value on α1β3γ2 GABAA receptors (100 nM) is listed as “very weak agonistic effects”; on α1β3γ2 GABAA receptors (higher concentration) it was “antagonist”; at α2β3γ2 GABAA receptors, “very weak agonistic effects”; at α5β3γ2 GABAA receptors (100 nM), “very weak agonistic effects”; on α5β3γ2 GABAA receptors (higher concentration), “antagonist”. In series [1], the “Metabolic stability” value is “decreased rate of metabolism; also recorded: much more stable on human liver microsomes than 1”.

Turning to `C#Cc1ccc2c(c1)C(c1ccccc1F)=NCc1c(C(=O)NC)ncn1-2` [compound 8, 8-Ethynyl-N-methyl-6-(2-fluorophenyl)-4H-benzo-[f]-imidazo-[1,5-a]-[1,4]-diazepine-3-carboxamide], the “Metabolic stability” value in series [1] is “significantly more stable than the corresponding ethyl ester analog 3”.

For `C#Cc1ccc2c(c1)C(c1ccccn1)=NCc1c(C(=O)O)ncn1-2` [compound 5], the “Metabolic stability” value in series [1] is recorded as “did not exhibit any metabolism”.

As to `CN1C(=O)CN=C(c2ccccc2)c2cc(Cl)ccc21` [Diazepam, reference compound], the “Locomotor activity vs vehicle” value with locomotor activity (setting [9]) is listed as “significantly reduced locomotor activity”. Also, in the series with anxiety [3] (setting [9]), the “Anxiolytic activity (time spent in the lighted area vs vehicle)” value is “significantly anxiolytic”.

Regarding `C#Cc1ccc2c(c1)C(c1ccccn1)=NCc1c(C(=O)OCC)ncn1-2` [compound 2], in the series with anxiety [2], the “Side effects, in words” value was “lacked sedative, ataxic, muscle relaxant and amnestic side effects”; the Anti-conflict effect result is recorded as “anti-conflict effect”; the “Effect on non-suppressed responding / response rates” value is listed as “without producing diazepam-like alterations”. In addition, the “Metabolic stability” value in [1] is reported as “minimal metabolism”. Moreover, the “Tolerance development (analgesic activity, chronic versus acute treatment)” value in series [8] (9-day chronic treatment period) was “no loss of analgesic activity”. Besides, in series [8] (at doses producing maximal antihyperalgesia), the “Sedation and motor impairment” value was “devoid of sedation and motor impairment”.

(Values after article PMC3529916 (Bioorganic & medicinal chemistry, 2012).)
